Source: ChEMBL document CHEMBL2346638, “Secondary amines containing one aromatic nitro group: preparation, nitrosation, sustained nitric oxide release, and the synergistic effects of released nitric oxide and an arginase inhibitor on vascular smooth muscle cell proliferation” (Bioorg Med Chem, 2013)
Calls of active or inactive are those of the source. The rule behind the calls is not given here.

Experiments:
HASMC [1] = assay: Induction of nitric oxide release in HASMC at 5 to 20 uM after 60 mins by DAF-FM DA assay; assay type: functional, cell-based; settings: Homo sapiens
[2] = Nitrosation of the compound in glacial acetic acid/tetrahydrofuran after 5 to 8 hrs by IR spectroscopy analysis; assay type: physicochemical
HASMC [3] = assay: Antiproliferative activity against HASMC using calcein AM and ethidium homodimer-1 at <= 20 uM by LIVE/DEAD assay; assay type: functional, cell-based; settings: Homo sapiens
In short: (§1)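 HASMCs in black plates were exposed for 96 h to compound at 0.1–20 µM in medium with 1% DMSO. Floating dead cells were pelleted, washed in PBS and returned to their wells. Cells were stained with Eth-1 (0.5 µM) and calcein AM (0.25 µM) for 45 min at room temperature, then read at ex/em 495/530 and 528/645 nm. Triplicate; t-test versus vehicle.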

HASMC [4] = assay: Antiproliferative activity against HASMC at <= 20 uM after 96 hrs by MTT assay; assay type: functional, cell-based; settings: Homo sapiens
In short: (§2)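 Serum-starved HASMCs (3000–3500 cells/well) received compound in complete SMC medium (2% FBS) with 1% DMSO at 0.1, 1, 5, 10 or 20 µM for 48 h. Fresh medium was then added and cells grew a further 48 h (96 h total). MTT 4–6 h at 37 °C, solubilized, A570 as % of medium-only control; 1% DMSO vehicle; triplicate; t-test versus vehicle.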

[5] = Induction of nitric oxide release in phosphate buffered saline up to 20 days by Griess reagent test; assay type: physicochemical; parameters: concentration or dose not given beside the values; settings: buffer, 480 h
In short: (§3)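 Nitrosated compound was stirred in 1X PBS at 0.0125 M (0.0250 M NO) at room temperature. Aliquots were taken hourly to 12 h, every 4 h to 24 h, every 8 h to 48 h, then every 24 h. Aliquots were centrifuged and triplicate supernatants mixed with Griess reagent for 5 min. Absorbance at 550 nm was plotted against time.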

[6] = Half life of the compound; assay type: physicochemical; in short: as §3
[7] = Induction of nitric oxide release in phosphate buffered saline up to 20 days by Griess reagent test in presence of glutathione; assay type: physicochemical; settings: buffer, 480 h
In short: (§4)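 The same protocol was used in 1X PBS containing 5 mM reduced glutathione: donor at 0.0125 M, room temperature, timed aliquots over about 20 days. Supernatants were mixed with Griess reagent and absorbance read at 550 nm; no new calibration was needed.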

[8] = Half life of the compound in presence of glutathione; assay type: physicochemical; settings: gsh; in short: as §4
[9] = Nitrosation of the compound in glacial acetic acid/tetrahydrofuran after 5 to 8 hrs by IR spectroscopy analysis in presence of glutathione; assay type: physicochemical
[10] = Nitrosation of the compound in glacial acetic acid/tetrahydrofuran after 24 to 48 hrs by IR spectroscopy analysis; assay type: physicochemical
[11] = Nitrosation of the compound in glacial acetic acid/tetrahydrofuran after 24 to 48 hrs by IR spectroscopy analysis in presence of glutathione; assay type: physicochemical
HASMC [12] = assay: Antiproliferative activity against HASMC at 1 mM after 96 hrs by MTT assay; assay type: functional; settings: Homo sapiens
In short: (§5)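 HASMCs at passage six or later were seeded at 3000–3500 cells/well, attached 16–24 h at 37 °C, then serum-starved 24–48 h. iNOS was induced with LPS (50 µg/mL) plus IFN-γ (50 ng/mL) for 6 h at 37 °C. ABH was then given in SMC medium at 1, 10, 100 µM, 1.0 and 5.0 mM over two 48 h feeds. MTT absorbance was read at 570 nm; duplicate determinations.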

HASMC [13] = assay: Antiproliferative activity against HASMC at 5 mM after 96 hrs by MTT assay; assay type: functional; settings: Homo sapiens; in short: as §5
HASMC [14] = assay: Induction of nitric oxide release in HASMC at 0.001 to 5 mM after 60 mins by DAF-FM DA assay; settings: Homo sapiens
[15] = Toxicity in HASMC assessed as cell viability at 10 uM after 96 hrs by MTT assay relative to control; assay type: cell-based; settings: human, HASMC cells; read-out: Activity; in short: as §2
[16] = Toxicity in HASMC assessed as cell viability at 0.1 uM after 96 hrs by MTT assay relative to control; assay type: cell-based; settings: human, HASMC cells; read-out: Activity; in short: as §2
HASMC [17] = assay: Toxicity in HASMC assessed as cell viability using calcein AM and ethidium homodimer-1 by LIVE/DEAD assay; assay type: cell-based; settings: human; in short: as §1
[18] = Toxicity in HASMC assessed as cell viability at 20 uM after 96 hrs by MTT assay relative to control; assay type: cell-based; settings: human, HASMC cells; read-out: Activity; in short: as §2
[19] = Toxicity in HASMC assessed as cell viability at 5 uM after 96 hrs by MTT assay relative to control; assay type: cell-based; settings: human, HASMC cells; read-out: Activity; in short: as §2
[20] = Toxicity in HASMC assessed as cell viability at 1 uM after 96 hrs by MTT assay relative to control; assay type: cell-based; settings: human, HASMC cells; read-out: Activity; in short: as §2
HASMC [21] = assay: Induction of cell proliferation in HASMC at 0.1 to 5 uM after 96 hrs by MTT assay; assay type: cell-based; settings: human
HASMC [22] = assay: Induction of nitric oxide release in HASMC at 20 uM after 60 mins by DAF-FM DA assay in presence of S-2-amino-6-boronic acid; assay type: functional, cell-based; settings: Homo sapiens
In short: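 After LPS/IFN-γ induction (6 h), HASMCs were treated with 20 µM donor plus 5 mM ABH over 96 h. Cells were then loaded with DAF-FM DA (10 µM) for 60 min at room temperature in the dark, washed three times, left to de-esterify, and read at ex/em 495/515 nm.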

HASMC [23] = assay: Antiproliferative activity against HASMC at 20 uM after 96 hrs by MTT assay in presence of S-2-amino-6-boronic acid; assay type: functional, cell-based; settings: Homo sapiens
In short: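 HASMCs were induced with LPS (50 µg/mL) and IFN-γ (50 ng/mL) for 6 h at 37 °C. Cytokines were removed and cells were treated with 5 mM ABH plus donor (20 µM) in SMC medium for 48 h at 37 °C. A second dose was added, followed by a further 48 h. Readout was MTT absorbance at 570 nm.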

HASMC [24] = assay: Antiproliferative activity against HASMC using calcein AM and ethidium homodimer-1 at 20 uM by LIVE/DEAD assay in presence of S-2-amino-6-boronic acid; assay type: functional, cell-based; settings: Homo sapiens
In short: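 HASMCs in black plates were induced with LPS/IFN-γ for 6 h, then given 20 µM donor plus 5 mM ABH for two 48 h periods. Detached cells were pelleted, washed and returned to their wells. Staining used ethidium homodimer-1 (0.5 µM) and calcein AM (0.25 µM) for 45 min at room temperature. Live cells were read at 495/530 nm and dead cells at 528/645 nm.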

HASMC [25] = assay: Antiproliferative activity against HASMC at 20 uM after 96 hrs by MTT assay; assay type: functional, Homo sapiens; in short: as §2

Structure (SMILES)	Activity (HASMC [1])	Activity (HASMC [3])	Activity (HASMC [4])	Activity [5] [%]	half-life [6] [h]	viability at 96 h, 10 µM [15] [%]	viability at 96 h, 0.1 µM [16] [%]	Activity (HASMC [17])	viability at 96 h, 20 µM [18] [%]	viability at 96 h, 5 µM [19] [%]	viability at 96 h, 1 µM [20] [%]	other results
CCCCCCCCN(N=O)c1ccc([N+](=O)[O-])c(N(CCCCCCCC)N=O)c1	Active	Active	Active	2.63	83	–	–	–	–	–	–	Activity [2]: 100%
CCCCCCCCCN(N=O)c1ccc([N+](=O)[O-])c(N(CCCCCCCCC)N=O)c1	Active	Active	Active	2.83	69	–	–	–	–	–	–	Activity [2]: 100%; Activity [7]: 1.29%; half-life [8]: 109 h; Activity [9]: 100%
CCCCCCCCN(N=O)c1cccc(N(CCCCCCCC)N=O)c1[N+](=O)[O-]	Active	Active	Active	2.13	93	–	–	–	–	–	–	Activity [10]: 100%; Activity [11]: 100%; Activity [7]: 1.32%; half-life [8]: 123 h
N[C@@H](CCCCB(O)O)C(=O)O	–	–	–	–	–	–	–	–	–	–	–	inhibition at 1000 µM (HASMC [12]): 35%; inhibition at 5000 µM (HASMC [13]): 48%; Activity (HASMC [14]): Active
CCCCCCCCCCN(N=O)c1cccc(N(CCCCCCCCCC)N=O)c1[N+](=O)[O-]	Active	–	–	2.6	62	–	–	–	–	–	–	Activity [10]: 100%; Activity [11]: 100%; Activity [7]: 1.9%; half-life [8]: 108 h
CCCCCCCN(N=O)c1ccc([N+](=O)[O-])c(N(CCCCCCC)N=O)c1	Active	Active	Active	2.48	87	–	–	–	–	–	–	Activity [2]: 100%
CCCCCCCNc1cccc(NCCCCCCC)c1[N+](=O)[O-]	–	–	–	–	–	81	81.6	Non-toxic	80	82	80	–
CCCCCCCCCCNc1cccc(NCCCCCCCCCC)c1[N+](=O)[O-]	–	–	–	–	–	69	76.8	Toxic	65	70	75.5	–
CCCCCCNc1cccc(NCCCCCC)c1[N+](=O)[O-]	–	–	–	–	–	81	82.2	Non-toxic	81	84	82	–
CCCCCCCNc1ccc([N+](=O)[O-])c(NCCCCCCC)c1	–	–	–	–	–	86	88.3	Non-toxic	85.6	87.6	87	–
CCCCCCCCNc1cccc(NCCCCCCCC)c1[N+](=O)[O-]	–	–	–	–	–	83.2	86.2	Non-toxic	82.8	82.9	89.7	–
CCCCCCCCCNc1cccc(NCCCCCCCCC)c1[N+](=O)[O-]	–	–	–	–	–	73	82	Toxic	68	75	78	–
CCCCCCCN(N=O)c1cccc(N(CCCCCCC)N=O)c1[N+](=O)[O-]	inactive	Active	Active	2.02	126	–	–	–	–	–	–	Activity [10]: 100%; Activity (HASMC [21]): Toxic
CCCCCCCCCCNc1ccc([N+](=O)[O-])c(NCCCCCCCCCC)c1	–	–	–	–	–	84	89	Non-toxic	84	88	87.4	–
CCCCCCCCCCN(N=O)c1ccc([N+](=O)[O-])c(N(CCCCCCCCCC)N=O)c1	Active	Active	Active	3	60	–	–	–	–	–	–	Activity [2]: 100%
CCCCCCN(N=O)c1ccc([N+](=O)[O-])c(N(CCCCCC)N=O)c1	Active	Active	Active	2.34	105	–	–	–	–	–	–	Activity (HASMC [22]): Active; Activity [2]: 100%; Activity [7]: 0.84%; half-life [8]: 126 h; Activity [9]: 100%; inhibition (HASMC [23]): Active; inhibition (HASMC [24]): Active; Activity (HASMC [25]): 23%
CCCCCCCCCNc1ccc([N+](=O)[O-])c(NCCCCCCCCC)c1	–	–	–	–	–	84.5	87	Non-toxic	86	86	86.3	–
CCCCCCCCNc1ccc([N+](=O)[O-])c(NCCCCCCCC)c1	–	–	–	–	–	84	84.6	Non-toxic	85.4	87.2	89.6	–
CCCCCCCCCN(N=O)c1cccc(N(CCCCCCCCC)N=O)c1[N+](=O)[O-]	Active	–	–	2.32	80	–	–	–	–	–	–	Activity [10]: 100%
CCCCCCNc1ccc([N+](=O)[O-])c(NCCCCCC)c1	–	–	–	–	–	85.9	85.1	Non-toxic	87	84	86.1	–
CCCCCCN(N=O)c1cccc(N(CCCCCC)N=O)c1[N+](=O)[O-]	Active	Active	Active	1.85	140	–	–	–	–	–	–	Activity (HASMC [22]): Active; Activity [10]: 100%; inhibition (HASMC [23]): Active; inhibition (HASMC [24]): Active; Activity (HASMC [25]): 18%
